Article PMC8717467 (Chemical biology & drug design, 2020)
One block for each molecule: values may come before it. Bridge positions count the residues as written; N and C are the ends. Peptide text beside a SMILES is read from it.

How the values were obtained:
[1] = tested on: lymph node cells from type II collagen-immunized HLA-DQ8 mice; conditions: ref A. Gokhale et al., 2013; A. S. Gokhale et al., 2015; cited from earlier work
[2] = tested on: adhesion between CD2 protein-expressing T cells and CD58 protein overexpressing Caco-2 cells; conditions: read-out: IC50 in cell adhesion assay, Jurkat/T cells and epithelial cells such as Caco-2 and OVCAR-3, ref A. Gokhale et al., 2011, 2013, A. S. Gokhale et al., 2015; cited from earlier work
Thermal stability = type: physicochemical
Outline: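 CD spectra of the peptide in water were recorded from 25 to 85 °C in 5 °C steps, 4 scans per temperature, 185–320 nm. Samples from 25, 55 and 85 °C were checked by mass spectrometry. Separately, peptide was incubated 30 min at 25, 55 or 85 °C, then run on C-18 HPLC and reported as relative peak area from triplicate experiments.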

[3] = Chemical stability in buffers of different pH; type: physicochemical; conditions: pH 1.5, 7.4 and 9.6 buffers, 30 days, HPLC, zero time peak area = 100%
[4] = tested on: T cell proliferation of lymph node cells from peptide-immunized DQ8 mice; experiment: Immunogenicity studies; type: in vivo; conditions: LNC T-cell proliferation 10 days after immunization
Outline: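 HLA-DQ8 mice were immunized with 200 μL of test peptide at 50 μg/mL. Ten days later, lymph nodes were harvested and made into single-cell suspensions. The lymph node cells were challenged in vitro with a range of peptide concentrations to measure T-cell proliferation. ConA (1 μg/mL) served as positive control. Results are stimulation index versus peptide concentration; an index above 2 counted as positive.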

[5] = target: T1, adhesion between Jurkat cells (CD2) and OVCAR-3 cells (CD58) (Homo sapiens, UniProt P19256); conditions: read-out: IC50, Jurkat cell-OVCAR-3 cell adhesion assay
T1 sequence (P19256 29-250): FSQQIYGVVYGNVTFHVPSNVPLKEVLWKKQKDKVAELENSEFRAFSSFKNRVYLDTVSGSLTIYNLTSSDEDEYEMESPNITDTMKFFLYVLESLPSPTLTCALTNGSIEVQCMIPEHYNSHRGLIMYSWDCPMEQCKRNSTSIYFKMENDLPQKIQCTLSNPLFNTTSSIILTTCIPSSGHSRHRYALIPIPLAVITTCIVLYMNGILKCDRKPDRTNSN
T1 sequence (P06729 25-351 partner): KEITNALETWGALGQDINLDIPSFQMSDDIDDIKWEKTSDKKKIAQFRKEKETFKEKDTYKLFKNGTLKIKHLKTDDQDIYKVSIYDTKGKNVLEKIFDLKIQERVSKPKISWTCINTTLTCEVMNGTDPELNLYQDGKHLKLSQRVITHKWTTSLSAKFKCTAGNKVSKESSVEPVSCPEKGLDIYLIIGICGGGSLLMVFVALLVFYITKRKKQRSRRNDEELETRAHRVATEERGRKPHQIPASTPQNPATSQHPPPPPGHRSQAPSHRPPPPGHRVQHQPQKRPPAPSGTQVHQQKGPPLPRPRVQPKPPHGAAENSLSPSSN

[6] = target: T2, adhesion between Jurkat cells (CD2 protein) and HFLS-RA cells (CD58 protein) (Homo sapiens, UniProt P19256); conditions: read-out: IC50, Jurkat cell - HFLS-RA cell adhesion assay
T2 sequence (P19256 29-250): T1 sequence (P19256 29-250)
T2 sequence (P06729 25-351 partner): T1 sequence (P06729 25-351 partner)

CD58 adhesion domain = target: T3, CD58 adhesion domain (Homo sapiens, UniProt P19256); experiment: SPR
T3 chain: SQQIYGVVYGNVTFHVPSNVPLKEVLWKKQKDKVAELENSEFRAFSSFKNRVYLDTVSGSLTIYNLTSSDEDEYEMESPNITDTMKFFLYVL

Molecule: CC[C@H](C)[C@@H]1NC(=O)[C@H](CC(=O)O)NC(=O)[C@H](CC(=O)O)NC(=O)[C@@H]2CCCN2C(=O)[C@H]2CCCN2C(=O)[C@H](CC(=O)O)NC(=O)[C@H](Cc2ccc(O)cc2)NC(=O)[C@H]([C@@H](C)CC)NC(=O)[C@H](CO)NC(=O)[C@H](CCCCN)NC1=O [Peptide 6]
T cell immune response in cells derived from transgenic mice that develop arthritis [1]: suppress the T cell immune response | IC50 [2]: 6.9 nM

Molecule: C[C@@H]1NC(=O)[C@@H]2CSSC[C@H](NC(=O)[C@H](CC(=O)O)NC(=O)[C@H](CC(=O)O)NC(=O)CNC(=O)[C@H](CC(=O)O)NC(=O)[C@H](Cc3ccc(O)cc3)NC1=O)C(=O)N[C@@H](CCCCN)C(=O)N[C@@H](CO)C(=O)N[C@@H](C)C(=O)N1CCC[C@H]1C(=O)N1CCC[C@H]1C(=O)N[C@@H](CO)C(=O)N2 [SFTI-a1] (cyclo(APPSCAYDGDDCKS); disulfide 5-12)
Thermal stability: change of CD spectra with temperature (Thermal stability; in water, 25 to 85 °C in 5 °C steps, CD): not significantly changed | Thermal stability: change in HPLC peak area (Thermal stability; incubated at 55 and 85 °C for 30 min, HPLC C-18, triplicate experiments): no significant change in HPLC peak area | Thermal stability: mass spectrometric analysis (Thermal stability; samples incubated at different temperatures (25, 55, 85 °C) in solution): no change in its mass | Chemical stability: degradation in buffers [3]: not degraded significantly | Immunogenicity [4]: not immunogenic | IC50 [5]: 23.3 ± 4.62 nM | IC50 [6]: 37.2 ± 1.02 nM

Kd (CD58 adhesion domain): 320 nM
B1: SFTI-a1 (peptide)
chain: cyclo(CKSAPPSCAYDGDD)
modifications: disulfide 1-8
SMILES: C[C@@H]1NC(=O)[C@@H]2CSSC[C@H](NC(=O)[C@H](CC(=O)O)NC(=O)[C@H](CC(=O)O)NC(=O)CNC(=O)[C@H](CC(=O)O)NC(=O)[C@H](Cc3ccc(O)cc3)NC1=O)C(=O)N[C@@H](CCCCN)C(=O)N[C@@H](CO)C(=O)N[C@@H](C)C(=O)N1CCC[C@H]1C(=O)N1CCC[C@H]1C(=O)N[C@@H](CO)C(=O)N2
